Reference: ChEMBL document CHEMBL5674868, “Cancer Cells Hijack PRC2 to Modify Multiple Cytokine Pathways” (PLoS One, 2015)
Activity calls are given as the source filed them. No cut-off for these calls is given here.

Assays:
Assay type in all cases: cell-based
[1] = molecular target: Histone-lysine N-methyltransferase EZH2 (Homo sapiens) (UniProt Q15910); assay: Inhibition of EZH2 in human ASPC1 cells assessed as effect on PITX2 mRNA level after 6 hrs by RT-PCR analysis in presence of IFN-gamma
How it was run: (§1)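 Cells were treated for two four-day cycles with 2 μM GSK343 or UNC1999, then left untreated or stimulated with human IFNγ for 6 h. mRNA was measured by reverse transcription quantitative PCR and normalized to β-actin. Three biological replicates were run per treatment group.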

[2] = molecular target: Histone-lysine N-methyltransferase EZH2 (Homo sapiens) (UniProt Q15910); assay: Inhibition of EZH2 in human A549 cells assessed as effect on PITX2 mRNA level after 6 hrs by RT-PCR analysis; how it was run: as §1
[3] = molecular target: Histone-lysine N-methyltransferase EZH2 (Homo sapiens) (UniProt Q15910); assay: Inhibition of EZH2 in human MCF7 cells assessed as effect on IRF1 mRNA level after 6 hrs by RT-PCR analysis; how it was run: as §1
[4] = molecular target: Histone-lysine N-methyltransferase EZH2 (Homo sapiens) (UniProt Q15910); assay: Inhibition of EZH2 in human HeLa cells assessed as effect on PITX2 mRNA level after 6 hrs by RT-PCR analysis; how it was run: as §1
[5] = molecular target: Histone-lysine N-methyltransferase EZH2 (Homo sapiens) (UniProt Q15910); assay: Inhibition of EZH2 in human HeLa cells assessed as effect on IRF1 mRNA level after 6 hrs by RT-PCR analysis in presence of IFN-gamma; how it was run: as §1
[6] = molecular target: Histone-lysine N-methyltransferase EZH2 (Homo sapiens) (UniProt Q15910); assay: Inhibition of EZH2 in human A549 cells assessed as effect on HPRT mRNA level after 6 hrs by RT-PCR analysis; how it was run: as §1
[7] = molecular target: Histone-lysine N-methyltransferase EZH2 (Homo sapiens) (UniProt Q15910); assay: Inhibition of EZH2 in human A549 cells assessed as effect on IRF1 mRNA level after 6 hrs by RT-PCR analysis in presence of IFN-gamma; how it was run: as §1
[8] = molecular target: Histone-lysine N-methyltransferase EZH2 (Homo sapiens) (UniProt Q15910); assay: Inhibition of EZH2 in human ASPC1 cells assessed as effect on IRF1 mRNA level after 6 hrs by RT-PCR analysis in presence of IFN-gamma; how it was run: as §1
[9] = molecular target: Histone-lysine N-methyltransferase EZH2 (Homo sapiens) (UniProt Q15910); assay: Inhibition of EZH2 in human MCF7 cells assessed as effect on HPRT mRNA level after 6 hrs by RT-PCR analysis; how it was run: as §1
[10] = molecular target: Histone-lysine N-methyltransferase EZH2 (Homo sapiens) (UniProt Q15910); assay: Inhibition of EZH2 in human MCF7 cells assessed as effect on PITX2 mRNA level after 6 hrs by RT-PCR analysis
How it was run: (§2)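 Cells pretreated for two 4-day cycles with 2 µM GSK343 or UNC1999, then left unstimulated or given human IFNγ for 6 h. RNA reverse-transcribed and measured by quantitative PCR, normalized to β-actin. Three biological replicates per treatment group.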

[11] = molecular target: Histone-lysine N-methyltransferase EZH2 (Homo sapiens) (UniProt Q15910); assay: Inhibition of EZH2 in human HeLa cells assessed as effect on HPRT mRNA level after 6 hrs by RT-PCR analysis; how it was run: as §1
[12] = molecular target: Histone-lysine N-methyltransferase EZH2 (Homo sapiens) (UniProt Q15910); assay: Inhibition of EZH2 in human A549 cells assessed as effect on PITX2 mRNA level after 6 hrs by RT-PCR analysis in presence of IFN-gamma; how it was run: as §1
[13] = molecular target: Histone-lysine N-methyltransferase EZH2 (Homo sapiens) (UniProt Q15910); assay: Inhibition of EZH2 in human MCF7 cells assessed as decrease in H3K27me3 levels at 2 uM after 6 hrs by Western blot analysis
[14] = molecular target: Histone-lysine N-methyltransferase EZH2 (Homo sapiens) (UniProt Q15910); assay: Inhibition of EZH2 in human HeLa cells assessed as decrease in H3K27me3 levels at 2 uM after 6 hrs by Western blot analysis
[15] = molecular target: Histone-lysine N-methyltransferase EZH2 (Homo sapiens) (UniProt Q15910); assay: Inhibition of EZH2 in human HeLa cells assessed as effect on HPRT mRNA level after 6 hrs by RT-PCR analysis in presence of IFN-gamma; how it was run: as §1
[16] = molecular target: Histone-lysine N-methyltransferase EZH2 (Homo sapiens) (UniProt Q15910); assay: Inhibition of EZH2 in human MCF7 cells assessed as effect on IRF1 mRNA level after 6 hrs by RT-PCR analysis in presence of IFN-gamma; how it was run: as §2
[17] = molecular target: Histone-lysine N-methyltransferase EZH2 (Homo sapiens) (UniProt Q15910); assay: Inhibition of EZH2 in human ASPC1 cells assessed as effect on HPRT mRNA level after 6 hrs by RT-PCR analysis; how it was run: as §1
[18] = molecular target: Histone-lysine N-methyltransferase EZH2 (Homo sapiens) (UniProt Q15910); assay: Inhibition of EZH2 in human ASPC1 cells assessed as effect on PITX2 mRNA level after 6 hrs by RT-PCR analysis; how it was run: as §1
[19] = molecular target: Histone-lysine N-methyltransferase EZH2 (Homo sapiens) (UniProt Q15910); assay: Inhibition of EZH2 in human A549 cells assessed as effect on HPRT mRNA level after 6 hrs by RT-PCR analysis in presence of IFN-gamma; how it was run: as §1
[20] = molecular target: Histone-lysine N-methyltransferase EZH2 (Homo sapiens) (UniProt Q15910); assay: Inhibition of EZH2 in human MCF7 cells assessed as effect on PITX2 mRNA level after 6 hrs by RT-PCR analysis in presence of IFN-gamma; how it was run: as §2
[21] = molecular target: Histone-lysine N-methyltransferase EZH2 (Homo sapiens) (UniProt Q15910); assay: Inhibition of EZH2 in human A549 cells assessed as effect on IRF1 mRNA level after 6 hrs by RT-PCR analysis; how it was run: as §1
[22] = molecular target: Histone-lysine N-methyltransferase EZH2 (Homo sapiens) (UniProt Q15910); assay: Inhibition of EZH2 in human AsPC1 cells assessed as decrease in H3K27me3 levels at 2 uM after 6 hrs by Western blot analysis
[23] = molecular target: Histone-lysine N-methyltransferase EZH2 (Homo sapiens) (UniProt Q15910); assay: Inhibition of EZH2 in human HeLa cells assessed as effect on IRF1 mRNA level after 6 hrs by RT-PCR analysis; how it was run: as §1
[24] = molecular target: Histone-lysine N-methyltransferase EZH2 (Homo sapiens) (UniProt Q15910); assay: Inhibition of EZH2 in human ASPC1 cells assessed as effect on HPRT mRNA level after 6 hrs by RT-PCR analysis in presence of IFN-gamma; how it was run: as §1
[25] = molecular target: Histone-lysine N-methyltransferase EZH2 (Homo sapiens) (UniProt Q15910); assay: Inhibition of EZH2 in human A549 cells assessed as decrease in H3K27me3 levels at 2 uM after 6 hrs by Western blot analysis
[26] = molecular target: Histone-lysine N-methyltransferase EZH2 (Homo sapiens) (UniProt Q15910); assay: Inhibition of EZH2 in human MCF7 cells assessed as effect on HPRT mRNA level after 6 hrs by RT-PCR analysis in presence of IFN-gamma; how it was run: as §1
[27] = molecular target: Histone-lysine N-methyltransferase EZH2 (Homo sapiens) (UniProt Q15910); assay: Inhibition of EZH2 in human ASPC1 cells assessed as effect on IRF1 mRNA level after 6 hrs by RT-PCR analysis; how it was run: as §1
[28] = molecular target: Histone-lysine N-methyltransferase EZH2 (Homo sapiens) (UniProt Q15910); assay: Inhibition of EZH2 in human HeLa cells assessed as effect on PITX2 mRNA level after 6 hrs by RT-PCR analysis in presence of IFN-gamma; how it was run: as §1

Sequence of Histone-lysine N-methyltransferase EZH2 (Homo sapiens) (Q15910 whole entry, looked up): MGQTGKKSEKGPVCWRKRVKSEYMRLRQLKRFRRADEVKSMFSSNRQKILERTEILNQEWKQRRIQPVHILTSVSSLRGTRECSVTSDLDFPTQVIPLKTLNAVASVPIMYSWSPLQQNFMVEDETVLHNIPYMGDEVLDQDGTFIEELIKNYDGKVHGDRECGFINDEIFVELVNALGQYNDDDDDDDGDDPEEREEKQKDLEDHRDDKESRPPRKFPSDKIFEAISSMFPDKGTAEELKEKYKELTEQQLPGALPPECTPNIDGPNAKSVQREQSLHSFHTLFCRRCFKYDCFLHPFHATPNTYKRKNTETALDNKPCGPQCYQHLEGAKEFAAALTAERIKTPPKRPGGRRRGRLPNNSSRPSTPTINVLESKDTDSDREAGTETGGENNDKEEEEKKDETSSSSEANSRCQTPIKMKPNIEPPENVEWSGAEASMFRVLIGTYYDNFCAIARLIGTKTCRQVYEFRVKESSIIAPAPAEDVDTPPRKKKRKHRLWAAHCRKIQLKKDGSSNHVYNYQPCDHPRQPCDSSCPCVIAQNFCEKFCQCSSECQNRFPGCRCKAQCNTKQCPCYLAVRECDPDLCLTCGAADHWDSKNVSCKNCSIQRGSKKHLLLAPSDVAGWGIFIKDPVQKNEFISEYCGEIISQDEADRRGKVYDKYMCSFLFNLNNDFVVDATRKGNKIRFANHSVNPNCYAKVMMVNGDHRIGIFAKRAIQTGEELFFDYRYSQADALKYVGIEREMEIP

inhibition [1]: inactive | inhibition [2]: inactive | inhibition [3]: inactive | inhibition [4]: inactive | inhibition [5]: inactive | inhibition [6]: inactive | inhibition [7]: inactive | inhibition [8]: inactive | inhibition [9]: inactive | inhibition [10]: inactive | inhibition [11]: inactive | inhibition [12]: inactive | inhibition [13]: Active | inhibition [14]: Active | inhibition [15]: inactive | inhibition [16]: inactive | inhibition [17]: inactive | inhibition [18]: inactive | inhibition [19]: inactive | inhibition [20]: inactive | inhibition [21]: inactive | inhibition [22]: Active | inhibition [23]: inactive | inhibition [24]: inactive | inhibition [25]: Active | inhibition [26]: inactive | inhibition [27]: inactive | inhibition [28]: inactive
SMILES: CCCc1cc(C)[nH]c(=O)c1CNC(=O)c1cc(-c2ccnc(N3CCN(C)CC3)c2)cc2c1cnn2C(C)C
